We go through 8 compounds from ChEMBL document CHEMBL1212770, “Molecular and biochemical characterization of the natural chromosome-encoded class A beta-lactamase from Pseudomonas luteola” (Antimicrob Agents Chemother, 2010).

Each structure is given as a SMILES string. ≈ marks a conversion by molar mass, not a printed value. Calls of active or inactive are those of the source. No cut-off for these calls is given here.

In assay [1] the test system is Pseudomonas luteola. Briefly: Antimicrobial activity against Pseudomonas luteola LAM expressing blaLUT-1 by Etest method. The class given is functional.
Assay [2] has as its system Pseudomonas luteola. The assay can be described thus: Antimicrobial activity against Pseudomonas luteola expressing blaLUT-2 to blaLUT-6 by Etest method. The class given is functional.
Assay [3] has as its system Escherichia coli. The assay can be described thus: Antimicrobial activity against Escherichia coli DH10B transfected with pBK-L3 expressing blaLUT-1 by Etest method. The format is functional. As to conditions: K-12 DH10B.
Assay [4] relates to Pseudomonas luteola. Briefly: Antimicrobial activity against Pseudomonas luteola by disk diffusion method. The format is functional. In a few lines: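 Disk diffusion panel of 32 antimicrobial drugs tested on P. luteola clinical isolates and the type strain. Isolates were identified by API-20 NE and by sequencing of PCR-amplified rrs and rpoB.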
Assay [5] deals with Escherichia coli. The assay can be described thus: Antimicrobial activity against Escherichia coli DH10B at 2:1 ratio of compound to clavulanic acid by Etest method. The format is functional. The note with it: K-12 DH10B.
Assay [6] has as its system Escherichia coli. The assay can be described thus: Antimicrobial activity against Escherichia coli DH10B by Etest method. The class given is functional. As to conditions: K-12 DH10B.
The test system of assay [7] is Pseudomonas luteola. Briefly: Antimicrobial activity against Pseudomonas luteola LAM expressing blaLUT-1 at 2:1 ratio of compound to clavulanic acid by Etest method. The class given is functional.
Assay [8] has as its system Escherichia coli. The assay can be described thus: Antimicrobial activity against Escherichia coli DH10B transfected with pBK-L3 expressing blaLUT-1 at 2:1 ratio of compound to clavulanic acid by Etest method. The format is functional. The note with it: K-12 DH10B.
For assay [9], the system named is Pseudomonas luteola. The assay can be described thus: Antimicrobial activity against Pseudomonas luteola expressing blaLUT-2 to blaLUT-6 at 2:1 ratio of compound to clavulanic acid by Etest method. The format is functional.
Assay [10] has as its system Pseudomonas luteola. The assay can be described thus: Antimicrobial activity against Pseudomonas luteola LAM expressing blaLUT-1 by Etest method in presence of 4 ug/ml clavulanic acid. The class given is functional.
Assay [11] deals with Escherichia coli. Briefly: microbe, parasite or virus in culture. The note with it: K-12 DH10B.
The test system of assay [12] is Escherichia coli. The assay can be described thus: Antimicrobial activity against Escherichia coli DH10B by Etest method in presence of 4 ug/ml clavulanic acid. The class given is functional. The note with it: K-12 DH10B.
Assay [13] concerns Pseudomonas luteola. The assay can be described thus: Antimicrobial activity against Pseudomonas luteola expressing blaLUT-2 to blaLUT-6 by Etest method in presence of 4 ug/ml clavulanic acid. The format is functional.

Regarding `CO/N=C(\C(=O)N[C@@H]1C(=O)N2C(C(=O)[O-])=C(C[N+]3(C)CCCC3)CS[C@H]12)c1csc(N)n1`, the MIC in assay [1] stood at 0.5 µg/mL (≈ 1.04 µM); in [2], 1 µg/mL (≈ 2.08 µM); in [3] it was 0.5 µg/mL (≈ 1.04 µM).

For `COc1cc(Cc2cnc(N)nc2N)cc(OC)c1OC`, in [4], the result was inactive.

For the compound `Cn1nnnc1SCC1=C(C(=O)O)N2C(=O)[C@@H](NC(=O)[C@H](O)c3ccccc3)[C@H]2SC1`, the outcome in assay [4] was inactive.

For the compound `O=C(N[C@H](CO)[C@H](O)c1ccc([N+](=O)[O-])cc1)C(Cl)Cl`, the result in assay [1] was inactive.

As for `CC1(C)S[C@@H]2[C@H](NC(=O)[C@H](N)c3ccc(O)cc3)C(=O)N2[C@H]1C(=O)O` [AMOXICILLIN], the MIC was 4 µg/mL (≈ 10.9 µM) in assay [1]; 4 µg/mL in assay [5]; 4 µg/mL (≈ 10.9 µM) in [6]; 4 µg/mL (≈ 10.9 µM) in assay [2]; 128 µg/mL (≈ 350 µM) in [3]; 1 µg/mL in assay [7]. The MIC is 4 µg/mL in assay [8] and 1 µg/mL in assay [9].

Regarding `C[C@H]1[C@H](NC(=O)/C(=N\OC(C)(C)C(=O)O)c2csc(N)n2)C(=O)N1S(=O)(=O)O` [AZTREONAM], the MIC in assay [1] came to 2 µg/mL (≈ 4.59 µM); in [2], 4 µg/mL (≈ 9.19 µM); in assay [3] it was 2 µg/mL (≈ 4.59 µM).

In the case of `CO/N=C(\C(=O)N[C@@H]1C(=O)N2C(C(=O)O)=C(COC(C)=O)CS[C@H]12)c1csc(N)n1` [CEFOTAXIME], the MIC is 1 µg/mL (≈ 2.2 µM) in assay [1]; below 0.06 µg/mL in [6]; 2 µg/mL (≈ 4.39 µM) in assay [2]; 1 µg/mL (≈ 2.2 µM) in [3]; 1 µg/mL in assay [10]; 0.06 µg/mL (≈ 0.132 µM) in [11]. Further, the MIC in assay [12] is below 0.06 µg/mL; in [13], 1 µg/mL.

In the case of `CO[C@@]1(NC(=O)Cc2cccs2)C(=O)N2C(C(=O)O)=C(COC(N)=O)CS[C@@H]21` [CEFOXITIN], the MIC in assay [1] worked out at 32 µg/mL (≈ 74.9 µM); in assay [6] it was 4 µg/mL (≈ 9.36 µM); in assay [2], 32 µg/mL (≈ 74.9 µM); in assay [3] it was 4 µg/mL (≈ 9.36 µM).
